Results taken from ChEMBL document CHEMBL1135657, “Novel dual inhibitors of AChE and MAO derived from hydroxy aminoindan and phenethylamine as potential treatment for Alzheimer's disease” (J Med Chem, 2002).

Key:
[1] = target: T1, Amine oxidase [flavin-containing] A (Rattus norvegicus, UniProt P21396); assay: In vitro inhibitory concentration against Monoamine oxidase A of rat brain homogenates; value ranges from 9-52; type: tissue-based
T1 sequence (P21396 whole entry): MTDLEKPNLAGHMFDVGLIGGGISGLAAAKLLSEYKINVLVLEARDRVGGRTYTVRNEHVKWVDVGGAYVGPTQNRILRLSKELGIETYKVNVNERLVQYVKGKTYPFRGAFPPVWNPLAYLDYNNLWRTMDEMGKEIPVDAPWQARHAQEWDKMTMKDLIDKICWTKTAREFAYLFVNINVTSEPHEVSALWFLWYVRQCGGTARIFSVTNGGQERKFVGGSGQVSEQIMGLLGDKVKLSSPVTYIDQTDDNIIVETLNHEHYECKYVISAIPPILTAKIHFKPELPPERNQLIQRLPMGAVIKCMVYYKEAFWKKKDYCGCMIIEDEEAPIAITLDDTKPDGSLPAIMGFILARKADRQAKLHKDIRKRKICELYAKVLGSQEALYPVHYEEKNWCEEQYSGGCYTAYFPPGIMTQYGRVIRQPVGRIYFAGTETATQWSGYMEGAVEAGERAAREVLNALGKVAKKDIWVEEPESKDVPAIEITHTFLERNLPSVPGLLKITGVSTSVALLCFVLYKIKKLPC

[2] = target: T2, Acetylcholinesterase (Homo sapiens, UniProt P22303); assay: In vitro inhibitory concentration against purified Acetylcholinesterase of human erythrocytes; value ranges from 0.12-0.41
[3] = target: T3, Amine oxidase [flavin-containing] B (Rattus norvegicus, UniProt P19643); assay: In vitro inhibitory concentration against Monoamine oxidase B of rat brain homogenates; type: tissue-based
T3 sequence (P19643 whole entry): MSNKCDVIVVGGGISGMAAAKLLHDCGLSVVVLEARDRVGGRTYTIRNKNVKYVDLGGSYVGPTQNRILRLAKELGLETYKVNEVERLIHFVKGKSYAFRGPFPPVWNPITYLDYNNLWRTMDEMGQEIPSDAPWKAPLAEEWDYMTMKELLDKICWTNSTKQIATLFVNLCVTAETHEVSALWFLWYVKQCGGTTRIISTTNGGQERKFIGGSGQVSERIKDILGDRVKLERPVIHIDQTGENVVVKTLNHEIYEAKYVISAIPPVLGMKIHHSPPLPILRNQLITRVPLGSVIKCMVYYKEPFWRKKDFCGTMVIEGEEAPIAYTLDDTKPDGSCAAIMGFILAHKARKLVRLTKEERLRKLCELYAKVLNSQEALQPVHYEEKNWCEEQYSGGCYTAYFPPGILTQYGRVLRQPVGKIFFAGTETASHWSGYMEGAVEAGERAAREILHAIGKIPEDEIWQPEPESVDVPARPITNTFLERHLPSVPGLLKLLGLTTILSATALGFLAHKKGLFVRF

[4] = Pseudo-first order rate constant for carbamoylation of ACHE at 20 (uM) concentration; type: ADME
Procedure, shortened: (§1)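 Human erythrocyte AChE, Ellman method with 200 µM […] substrate, 0.1 M phosphate buffer pH 7.4, 37 °C. Progressive inhibition followed at 4–5 inhibitor concentrations. Pseudo-first-order carbamylation rate constants k_obs (min⁻¹) derived as per Bar-On et al. and reported ±SEM. Apparent bimolecular rate constant k_i calculated from these.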

[5] = Bimolecular rate constant for carbamoylation of ACHE; type: ADME
Procedure, shortened: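 Human erythrocyte AChE preincubated with inhibitor at 37 °C in 0.1 M phosphate buffer, pH 7.4, under Ellman conditions with 200 µM […]. Pseudo-first-order rate constants (k_obs) for progressive inhibition were obtained at 4-5 inhibitor concentrations. The apparent bimolecular carbamylation constant k_i was calculated from these.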

[6] = target: T1, Amine oxidase [flavin-containing] A; assay: In vitro inhibitory concentration against Monoamine oxidase A of rat brain homogenates; value ranges from 8-43; type: tissue-based
[7] = Pseudo-first order rate constant for carbamoylation of ACHE at 40 (uM) concentration; type: ADME; procedure, shortened: as §1
[8] = Pseudo-first order rate constant for carbamoylation of ACHE at 10 (uM) concentration; type: ADME; procedure, shortened: as §1
[9] = target: T4, Butyrylcholinesterase (Equus caballus, UniProt Q9N1N9); assay: In vitro inhibitory concentration against Butyrylcholinesterase of horse serum; value ranges from 0.64-0.89
[10] = target: T2, Acetylcholinesterase; assay: In vitro inhibitory concentration against purified Acetylcholinesterase of human erythrocytes; value ranges from 2.36-4.22
[11] = Pseudo-first order rate constant for carbamoylation of ACHE at 2.5(uM) concentration; type: ADME; procedure, shortened: as §1
[12] = Pseudo-first order rate constant for carbamoylation of ACHE at 5 (uM) concentration; type: ADME; procedure, shortened: as §1
[13] = Pseudo-first order rate constant for carbamoylation of ACHE at 50 (uM) concentration; type: ADME
Procedure, shortened: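 Human erythrocyte AChE, same Ellman conditions: 200 µM […], 60 min preincubation at 37 °C, 0.1 M phosphate pH 7.4. Progressive inhibition followed at 4-5 inhibitor concentrations. Pseudo-first-order k_obs (min⁻¹) derived per concentration; apparent bimolecular carbamylation constant k_i calculated from these.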

[14] = target: T3, Amine oxidase [flavin-containing] B; assay: In vitro inhibitory concentration against Monoamine oxidase B of rat brain homogenates; value ranges from 0.8-2.9; type: tissue-based
[15] = target: T2, Acetylcholinesterase; assay: In vitro inhibitory concentration against purified Acetylcholinesterase of human erythrocytes; value ranges from 0.44-0.49
[16] = target: T4, Butyrylcholinesterase; assay: In vitro inhibitory concentration against Butyrylcholinesterase of horse serum; value ranges from 10.7-43.7
Procedure, shortened: (§2)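 Ellman assay followed, with 200 µM butyrylthiocholine as substrate. Runs were in triplicate with four-point dose-response curves. IC50 and fiducial limits came from log concentration versus % inhibition.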

[17] = target: T2, Acetylcholinesterase; assay: In vitro inhibitory concentration against purified Acetylcholinesterase of human erythrocytes; value ranges from 252-806
[18] = target: T4, Butyrylcholinesterase; assay: In vitro inhibitory concentration against Butyrylcholinesterase of horse serum; value ranges from 0.70-0.92; procedure, shortened: as §2
[19] = target: T2, Acetylcholinesterase
[20] = target: T2, Acetylcholinesterase; remark: listed apart in the source
[21] = target: T2, Acetylcholinesterase; assay: In vitro inhibitory concentration against purified Acetylcholinesterase of human erythrocytes; value ranges from […]-[…]
[22] = target: T4, Butyrylcholinesterase; assay: In vitro inhibitory concentration against Butyrylcholinesterase of horse serum; value ranges from 7.65-13.2; procedure, shortened: as §2
[23] = target: T1, Amine oxidase [flavin-containing] A; assay: In vitro inhibitory concentration against Monoamine oxidase A of rat brain homogenates 47-101; type: tissue-based
[24] = target: T4, Butyrylcholinesterase; assay: In vitro inhibitory concentration against Butyrylcholinesterase of horse serum; value ranges from 0.038-0.064; procedure, shortened: as §2
[25] = target: T2, Acetylcholinesterase; assay: In vitro inhibitory concentration against purified Acetylcholinesterase of human erythrocytes; value ranges from 0.025-0.027
[26] = target: T1, Amine oxidase [flavin-containing] A; assay: In vitro inhibitory concentration against Monoamine oxidase A of rat brain homogenates; value ranges from 5.6-11.1; type: tissue-based
[27] = target: T1, Amine oxidase [flavin-containing] A; assay: In vitro inhibitory concentration against Monoamine oxidase A of rat brain homogenates; value ranges from 5.6-19.6; type: tissue-based
[28] = target: T2, Acetylcholinesterase; assay: In vitro inhibitory concentration against purified Acetylcholinesterase of human erythrocytes; value ranges from 0.012-0.014
[29] = target: T1, Amine oxidase [flavin-containing] A; assay: biochemical; type: tissue-based, Brain
[30] = target: T2, Acetylcholinesterase; assay: In vitro inhibitory concentration against purified Acetylcholinesterase of human erythrocytes; value ranges from 8.99-49.4
[31] = target: T4, Butyrylcholinesterase; assay: In vitro inhibitory concentration against Butyrylcholinesterase of horse serum; value ranges from 0.76-4.2; procedure, shortened: as §2
[32] = target: T3, Amine oxidase [flavin-containing] B; assay: In vitro inhibitory concentration against Monoamine oxidase B of rat brain homogenates; value ranges from 80.-92
[33] = target: T2, Acetylcholinesterase; remark: listed apart in the source
[34] = target: T1, Amine oxidase [flavin-containing] A; assay: In vitro inhibitory concentration against Monoamine oxidase A of rat brain homogenates; value ranges from 0.22-0.29; type: tissue-based
[35] = target: T1, Amine oxidase [flavin-containing] A; assay: In vitro inhibitory concentration against Monoamine oxidase A of rat brain homogenates; value ranges from 30-230; type: tissue-based
[36] = target: T4, Butyrylcholinesterase; assay: In vitro inhibitory concentration against Butyrylcholinesterase of horse serum; value ranges from 0.34-1.03; procedure, shortened: as §2

T4 sequence (Q9N1N9 whole entry): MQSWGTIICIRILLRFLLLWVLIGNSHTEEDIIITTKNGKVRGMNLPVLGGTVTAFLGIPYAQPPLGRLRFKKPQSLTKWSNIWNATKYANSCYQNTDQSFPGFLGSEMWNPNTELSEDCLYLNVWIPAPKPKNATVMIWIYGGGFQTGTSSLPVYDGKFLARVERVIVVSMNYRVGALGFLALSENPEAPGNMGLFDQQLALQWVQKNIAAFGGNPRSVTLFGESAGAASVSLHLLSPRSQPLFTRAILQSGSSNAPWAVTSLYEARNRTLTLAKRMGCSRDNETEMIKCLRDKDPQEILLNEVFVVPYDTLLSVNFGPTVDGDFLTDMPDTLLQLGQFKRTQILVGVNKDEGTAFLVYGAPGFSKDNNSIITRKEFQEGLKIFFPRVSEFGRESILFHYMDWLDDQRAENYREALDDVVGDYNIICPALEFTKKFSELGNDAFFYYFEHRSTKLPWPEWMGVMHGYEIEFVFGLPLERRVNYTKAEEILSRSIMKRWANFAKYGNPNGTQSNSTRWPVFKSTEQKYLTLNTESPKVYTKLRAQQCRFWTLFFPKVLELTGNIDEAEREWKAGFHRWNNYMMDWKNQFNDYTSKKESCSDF
T2 sequence (P22303 whole entry): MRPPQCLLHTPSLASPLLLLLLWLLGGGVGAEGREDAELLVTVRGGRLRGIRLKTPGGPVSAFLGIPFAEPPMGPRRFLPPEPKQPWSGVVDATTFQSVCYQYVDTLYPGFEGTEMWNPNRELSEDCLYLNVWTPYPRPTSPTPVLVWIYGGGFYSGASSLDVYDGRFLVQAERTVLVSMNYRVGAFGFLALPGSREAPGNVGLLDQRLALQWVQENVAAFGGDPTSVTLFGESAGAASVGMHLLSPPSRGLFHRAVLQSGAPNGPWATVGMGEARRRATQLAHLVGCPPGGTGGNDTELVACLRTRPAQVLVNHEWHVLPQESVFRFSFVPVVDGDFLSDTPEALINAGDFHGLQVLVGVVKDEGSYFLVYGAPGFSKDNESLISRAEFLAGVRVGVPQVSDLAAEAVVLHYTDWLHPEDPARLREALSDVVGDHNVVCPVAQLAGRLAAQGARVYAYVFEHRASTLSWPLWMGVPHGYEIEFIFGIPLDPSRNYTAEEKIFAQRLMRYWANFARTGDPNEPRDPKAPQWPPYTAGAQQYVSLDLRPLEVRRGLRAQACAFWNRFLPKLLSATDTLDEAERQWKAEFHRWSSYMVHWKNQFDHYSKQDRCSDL

With `CNCCc1cccc(OC(=O)N(C)C)c1` the IC50 [1] was 22 µM, the IC50 [2] was 0.28 µM and the IC50 [3] was over 1000 µM.
In the case of `C#CCN(C)C(C)Cc1cccc(OC(=O)N(C)CCCCCC)c1` (stereo not given), the K obs [4] is reported as 30 min⁻¹, the “Bimolecular carbamoylation rate constant (ki)” value [5] is reported as 17.25 M⁻¹ s⁻¹ and the IC50 [6] is reported as 20 µM. It also gave a K obs [7] of 55 min⁻¹, a K obs [8] of 23 min⁻¹ and an IC50 [9] of 0.72 µM. It also gave an IC50 [10] of 3.06 µM, a K obs [11] of 14 min⁻¹ and a K obs [12] of 15 min⁻¹. It also gave a K obs [13] of 63 min⁻¹ and an IC50 [14] of 1.5 µM.
For `CN(C)C(=O)Oc1cccc2c1C(N)CC2` (stereo not given), the IC50 [15] was 0.46 µM.
In the case of `C#CCN(C)C1CCc2cccc(OC(=O)N(C)CC)c21` (stereo not given), the IC50 [16] is reported as 20 µM and the IC50 [17] is reported as 439 µM.
In the case of `C#CCN(C)C1CCc2c(OC(=O)N(C)CC)cccc21` (stereo not given), the IC50 [18] is reported as 0.79 µM and the IC50 [19] is reported as 14.9 µM.
For `CCN(C)C(=O)Oc1cccc2c1C(N)CC2` (stereo not given), the IC50 [20] was 10.5 µM and the IC50 [3] was over 1000 µM.
Compound `COc1ccc(N(C)C(=O)Oc2ccc3c(c2)C(N)CC3)cc1` (stereo not given) has an IC50 [21] of 0.3 µM and an IC50 [22] of 9.91 µM.
`C#CCNC1CCc2ccc(OC(=O)NCCC)cc21` (stereo not given) gave an IC50 [23] of 69 µM.
`CCN(C)C(=O)Oc1cccc2c1CCC2N` (stereo not given) showed an IC50 [24] of 0.054 µM, an IC50 [25] of 0.026 µM and an IC50 [3] of over 1000 µM. The IC50 [26] was 7.9 µM.
`CN(C)C(=O)Oc1cccc2c1CCC2N(C)C` (stereo not given) gave an IC50 [27] of 10 µM, an IC50 [28] of 0.013 µM and an IC50 [3] of over 1000 µM.
Work on `CCN(C)C(=O)Oc1ccc2c(c1)C(N)CC2` (stereo not given) yielded an IC50 [29] of 12.9 µM, an IC50 [30] of 19 µM and an IC50 [3] of over 1000 µM. The IC50 [31] was 1.9 µM.
With `C#CCNC1CCc2c(OC(=O)N(C)C)cccc21` (stereo not given) the IC50 [32] was 86 µM, the IC50 [33] was 0.053 µM and the IC50 [34] was 0.26 µM.
In the case of `CN(C)C(=O)Oc1ccc2c(c1)C(N)CC2` (stereo not given), the IC50 [35] is reported as 80 µM and the IC50 [36] is reported as 0.63 µM.
